# How the values were obtained:
# HUVEC = experiment: Antiangiogenesis activity in HUVEC assessed as inhibition of VEGF-induced cell proliferation after 72 hrs by MTT assay; type: functional, cell-based; conditions: Homo sapiens
# How it was run: (§1)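 Cells were purchased primary endothelial cells, maintained at 37 C in 5% CO2: HUVECs in EGM-2 Bulletkit medium and HUAECs in EGM-2MV Bulletkit medium. For the assay, 3 103 cells/well were seeded in culture medium for 3 h, then switched to 1% FBS EBM-2 for 21 h. VEGF (1 nM) and compounds were added for 72 h. Proliferation was read with WST-8 at 450 nm. Ki8751, a VEGFR2 kinase inhibitor, was the positive control.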
# [1] = Antiangiogenesis activity in HUAEC assessed as inhibition of VEGF-induced cell proliferation after 72 hrs by MTT assay; type: functional; conditions: Homo sapiens; how it was run: as §1
SMILES,IC50 (HUVEC),IC50 [1]
C=C[C@]1(C)C=C2C(=O)C(O)=C3[C@@](C)(CO)CC[C@@H](O)[C@]3(C)[C@@]2(O)CC1 [LIBERTELLENONE C],29.7 µM,68.7 µM
C=C[C@]1(C)C=C2C(=O)C3=C4[C@@](C)(CC[C@@H](O)[C@]4(C)[C@@]2(O)CC1)[C@@H](O)O3 [LIBERTELLENONE E],236 µM,238 µM
C=C[C@]1(C)C=C2C(=O)C3=C4[C@@](C)(CC[C@@H](O)[C@]4(C)[C@@]2(O)CC1)CO3 [LIBERTELLENONE F],64.1 µM,97.8 µM
C=C[C@@]1(C)C=C2C(=O)C(O)=C3[C@](C)(C(=O)O)CC[C@@H]4C[C@]34[C@]2(O)C(=O)C1 [MYROCIN A],11 µM,9.2 µM
C=C[C@]1(C)C=C2[C@@H](O)[C@@H]3OC(=O)[C@@]4(C)CC[C@H]5C[C@]5([C@@H]34)[C@@]2(O)C(=O)C1 [MYROCIN D],70.8 µM,277 µM
C[C@H]1C/C=C/[C@H]2[C@@H]3O[C@]3(C)[C@@H](C)[C@H]3[C@H](Cc4ccccc4)NC(=O)[C@]32OC(=O)O/C=C/[C@@](C)(O)C1=O [CYTOCHALASIN E],0.0114 µM,0.011 µM
Cc1c(O)cc(O)c2c(=O)oc(CO)c(C)c12 [DECARBOXYHYDROXYCITRINONE],7.6 µM,17.4 µM
